This is an account of results in ChEMBL document CHEMBL4765456, “Discovery of novel liver X receptor inverse agonists as lipogenesis inhibitors” (Eur J Med Chem, 2020).

pIC50: −log10 of the molar value. Active and inactive are the calls of the source. The rule behind the calls is not given here.

What all share (type): cell-based
The target in series [1] is T1, Oxysterols receptor LXR-beta (Homo sapiens) (UniProt P55055).
T1 sequence (whole entry): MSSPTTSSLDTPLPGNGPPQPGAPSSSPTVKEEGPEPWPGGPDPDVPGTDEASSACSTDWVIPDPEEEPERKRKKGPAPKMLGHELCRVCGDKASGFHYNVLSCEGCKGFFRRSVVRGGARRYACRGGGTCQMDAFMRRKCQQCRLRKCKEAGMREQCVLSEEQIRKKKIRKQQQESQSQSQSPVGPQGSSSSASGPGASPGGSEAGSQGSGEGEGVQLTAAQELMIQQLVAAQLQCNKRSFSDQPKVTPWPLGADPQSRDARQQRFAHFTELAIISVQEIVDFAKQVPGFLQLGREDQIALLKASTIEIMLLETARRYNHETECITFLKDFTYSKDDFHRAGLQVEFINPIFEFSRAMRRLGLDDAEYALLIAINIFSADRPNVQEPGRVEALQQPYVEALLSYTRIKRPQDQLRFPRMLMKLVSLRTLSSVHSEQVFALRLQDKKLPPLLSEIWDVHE
The series is described as follows: Agonist activity at human LXRbeta transfected in human HEK293T cells co-transfected with pSG5 and pGL3/(DR-4)-c-fos-FF-luc/pCMV/Renilla-luc assessed as receptor transactivation at 10 uM incubated for 20 hrs by dual luciferase reporter gene assay. As to conditions: filed as agonist. The gist of the method: (§1)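 HEK293T cells seeded at 2 × 10^4 per well for 24 h, then transfected with pGL3/(DR-4)-c-fos-FF-luc, pCMV/Renilla-luc, pSG5/hRXRa and pSG5/hLXRa or pSG5/hLXRb. Compound added 5 h post-transfection and left 20 h. Firefly and Renilla luciferase read by dual-luciferase assay. Means ± SD from three independent experiments.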
(Reporter assays use an easily measured gene product as a stand-in for the process of interest.)

Series [2] deals with T2, Oxysterols receptor LXR-alpha (Homo sapiens) (UniProt Q13133).
T2 sequence (whole entry): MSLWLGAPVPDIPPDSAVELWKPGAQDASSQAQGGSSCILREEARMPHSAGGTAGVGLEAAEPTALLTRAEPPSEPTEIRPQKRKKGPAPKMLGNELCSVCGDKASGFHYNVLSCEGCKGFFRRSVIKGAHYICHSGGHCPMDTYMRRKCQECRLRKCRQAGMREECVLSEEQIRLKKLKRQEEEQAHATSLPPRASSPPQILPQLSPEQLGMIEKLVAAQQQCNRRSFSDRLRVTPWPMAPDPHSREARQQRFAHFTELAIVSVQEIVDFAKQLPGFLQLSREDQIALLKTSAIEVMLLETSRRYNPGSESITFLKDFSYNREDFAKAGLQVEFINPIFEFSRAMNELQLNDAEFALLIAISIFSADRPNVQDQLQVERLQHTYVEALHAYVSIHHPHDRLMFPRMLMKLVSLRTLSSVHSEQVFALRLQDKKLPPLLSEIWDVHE
The series is described as follows: Agonist activity at human LXRalpha transfected in human HEK293T cells co-transfected with pSG5 and pGL3/(DR-4)-c-fos-FF-luc/pCMV/Renilla-luc assessed as receptor transactivation at 10 uM incubated for 20 hrs by dual luciferase reporter gene assay. Conditions: filed as agonist. In a few lines: as §1

The target of series [3] is T1, Oxysterols receptor LXR-beta (Homo sapiens). Put plainly: (§2) Inverse agonist activity at human LXRbeta transfected in human HEK293T cells co-transfected with pSG5 and pGL3/(DR-4)-c-fos-FF-luc/pCMV/Renilla-luc assessed as receptor transactivation incubated for 20 hrs by dual luciferase reporter gene assay.
In series [4] the target is T3, Oxysterols receptor LXR-alpha (Homo sapiens, UniProt Q13133).
T3 sequence (Q13133 whole entry): T2 sequence (whole entry)
The series is described as follows: Inverse agonist activity at human LXRalpha transfected in human HEK293T cells co-transfected with pSG5 and pGL3/(DR-4)-c-fos-FF-luc/pCMV/Renilla-luc assessed as receptor transactivation incubated for 20 hrs by dual luciferase reporter gene assay.

The test system of another series is 3T3-L1. Put plainly: Cytotoxicity against mouse 3T3-L1 cells assessed as reduction in cell viability at 10 uM incubated for 48 hrs by MTT assay. Conditions: 3t3-l1, 48 h. In a few lines: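 Mouse 3T3-L1 cells in DMEM with 10% FBS, 1% penicillin/streptomycin, at 37 °C, 5% CO2. Plated at 2 × 10^3 per well for 24 h, then compound for 48 h. MTT read-out of viability. Means ± SD, three independent experiments.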
(Tetrazolium assays rely on reduction of a dye to a coloured formazan, in cell work by metabolically active cells.)

In the next series the test system is HEK-293T. The series is described as follows: Cytotoxicity against human HEK293T cells assessed as reduction in cell viability upto 10 uM incubated for 48 hrs by MTT assay. In a few lines: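 Cells kept in DMEM with 10% FBS and 1% penicillin/streptomycin at 37 °C, 5% CO2. HEK293T seeded at 5 × 10^3 per well for 24 h, then exposed to compound for 48 h. Viability read by MTT. Means ± SD of three independent experiments.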

Another series has as its system HepG2. The series is described as follows: Cytotoxicity against human HepG2 cells assessed as reduction in cell viability at 10 uM incubated for 48 hrs by MTT assay. Conditions: hepg2, 48 h. The gist of the method:
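HepG2 grown in DMEM with 10% FBS at 37 °C, 5% CO2. Seeded at 1 × 10^5 per well for 24 h, treated 48 h, viability by MTT assay. Means ± SD from three independent experiments.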

For series [5], the target named is T4, Oxysterols receptor LXR-beta (Homo sapiens, UniProt P55055).
T4 sequence (P55055 whole entry): T1 sequence (whole entry)
The description is as §2.

`CC(C)[C@@H]1N(C(=O)OC(C)(C)C)CC[C@@]12C(=O)N(c1cccc(-c3ccc(C(=O)N(C)C)c(Cl)c3)c1)c1ccccc12`: the result in series [1] and in series [2] was Active. Also, the result in series [3] was inactive.
For the compound `CC(C)[C@@H]1N(C(=O)OC(C)(C)C)CC[C@@]12C(=O)N(c1cccc(-c3ccc(CO)cc3)c1)c1ccccc12`, the IC50 entry in series [4] was “Not Active”.
With `COC(=O)c1ccc(N2C(=O)[C@@]3(CCN(C(=O)OC(C)(C)C)[C@H]3C(C)C)c3ccccc32)cc1S(C)(=O)=O`, the result in series [1] and in series [2] was Active. Besides, the result in series [3] was inactive.
For the compound `CC(C)[C@@H]1N(C(=O)OC(C)(C)C)CC[C@@]12C(=O)N(CCCC#N)c1ccccc12`, the result in series [3] was inactive.
Still for that read-out and setting: the entry for `CC(C)[C@@H]1N(C(=O)OC(C)(C)C)CC[C@@]12C(=O)N(CCCCl)c1ccccc12` is “inactive”; for `CC(C)[C@@H]1N(C(=O)OC(C)(C)C)CC[C@@]12C(=O)N(CCCC(=O)O)c1ccccc12` it is “inactive”.
`CC(C)[C@H]1N(C(=O)OC(C)(C)C)CC[C@]12C(=O)N(c1cccc(-c3ccc(CO)c(S(C)(=O)=O)c3)c1)c1ccccc12`: the Activity entry with 3T3-L1, with HEK-293T and in the series on HepG2 was “Non-Toxic” each time.
In the case of `COC(=O)c1ccc(N2C(=O)[C@@]3(CCN(C(=O)OC(C)(C)C)[C@H]3C(C)C)c3ccccc32)cc1`, in series [3], the outcome was inactive.
For the compound `CC(C)[C@@H]1N(C(=O)OC(C)(C)C)CC[C@@]12C(=O)N(c1cccc(-c3ccc(CO)c(Cl)c3)c1)c1ccccc12`, the IC50 result in series [4] was “Not Active”.
On to `CC(C)[C@@H]1N(C(=O)C(C)(C)C)CC[C@@]12C(=O)N(c1cccc(-c3ccc(C(=O)N(C)C)c(Cl)c3)c1)c1ccccc12`, for which the result in series [1] and in series [2] was Active. Further, the outcome in series [3] was inactive.
Regarding `CC(C)[C@@H]1N(C(=O)OC(C)(C)C)CC[C@@]12C(=O)N(c1cccc(-c3ccc4ccn(C)c4c3)c1)c1ccccc12`, the negative-log IC50 (pIC50) (usually the IC50 on a negative log10 scale, so that one unit is a factor of ten) in series [5] is less than 4.70. Besides, the IC50 entry in series [4] is recorded as “Not Active”.
For the compound `CC(C)[C@@H]1N(C(=O)OC(C)(C)C)CC[C@@]12C(=O)N(c1ccc(CO)cc1)c1ccccc12`, the outcome in series [3] was inactive.
Consider `CC(C)[C@@H]1N(C(=O)CC(C)(C)C)CC[C@@]12C(=O)N(c1cccc(-c3ccc(C(=O)N(C)C)c(Cl)c3)c1)c1ccccc12`, for which the result in series [1] and in series [2] was Active. The result in series [3] was inactive.
Turning to `CC(C)[C@@H]1N(C(=O)OC(C)(C)C)CC[C@@]12C(=O)N(c1ccc(CO)c(S(C)(=O)=O)c1)c1ccccc12`, the result in series [1] and in series [2] was Active. Besides, the outcome in series [3] was inactive.
Consider `CC(C)[C@@H]1N(C(=O)OC(C)(C)C)CC[C@@]12C(=O)N(c1cccc(-c3ccc(C(=O)O)c(S(C)(=O)=O)c3)c1)c1ccccc12`, for which the IC50 entry in series [4] is listed as “Not Active”.
